In ChEMBL document CHEMBL1154853, “New 1,3-oxazolo[4,5-c]quinoline derivatives: synthesis and evaluation of antibacterial and antituberculosis properties” (2010):
In brackets after ≈: the same amount, converted by molar mass. Several values for one entry are separate records, joined by “and”; a condition that tells them apart may be missing. Identical values can stand only once.

What was measured:
Format in all cases: functional
[1] = tested on: Staphylococcus aureus; test: Antimicrobial activity against Staphylococcus aureus […] after 16 to 18 hrs by serial dilution method
Procedure, shortened: (§1)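 Tube broth dilution: serial drug dilutions in Mueller Hinton broth, pH adjusted to 5.0 with phosphate buffer. A standardized bacterial suspension was inoculated and incubated 16-18 h at 37 °C. MIC was read as the lowest drug concentration with no visible growth. Ciprofloxacin served as the reference.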

[2] = tested on: Escherichia coli; test: Antimicrobial activity against Escherichia coli […] after 16 to 18 hrs by serial dilution method; procedure, shortened: as §1
[3] = tested on: Pseudomonas aeruginosa; test: Antimicrobial activity against Pseudomonas aeruginosa ATTC 27853 after 16 to 18 hrs by serial dilution method; procedure, shortened: as §1
[4] = tested on: Klebsiella pneumoniae; test: Antimicrobial activity against Klebsiella pneumoniae after 16 to 18 hrs by serial dilution method; procedure, shortened: as §1
[5] = tested on: Staphylococcus aureus; test: Antimicrobial activity against Staphylococcus aureus […] at MIC after 3 to 4 days by disc diffusion method
[6] = tested on: Escherichia coli; test: Antimicrobial activity against Escherichia coli […] at MIC after 3 to 4 days by disc diffusion method
[7] = tested on: Pseudomonas aeruginosa; test: Antimicrobial activity against Pseudomonas aeruginosa ATTC 27853 at MIC after 3 to 4 days by disc diffusion method
[8] = tested on: Klebsiella pneumoniae; test: Antimicrobial activity against Klebsiella pneumoniae at MIC after 3 to 4 days by disc diffusion method
[9] = tested on: Mycobacterium tuberculosis; test: Antitubercular activity against Mycobacterium tuberculosis H37Rv after 24 hrs by broth microdilution method
Procedure, shortened: (§2)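 M. tuberculosis H37Rv grown in Middlebrook 7H9 with 10% OADC, diluted to McFarland 1, 50 µl added to 150 µl fresh medium. Compounds from 2 mg/mL DMF stocks tested at 1, 10 and 100 µg/mL; DMF-only controls. 7 days at 37 °C, then 0.01% resazurin added with 24 h further incubation. MIC = lowest concentration preventing blue-to-pink change.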

[10] = tested on: Mycobacterium tuberculosis; test: Antitubercular activity against Mycobacterium tuberculosis H37Rv at MIC after 24 hrs by broth microdilution method; procedure, shortened: as §2

O=C(Nc1ccc(F)cc1)Nc1c(-c2ccc(F)cc2)nc2ccccc2c1O
MIC [1]: 6.25 µg/mL (≈ 16 µM) | MIC [2]: 6.25 µg/mL (≈ 16 µM) | MIC [3]: 6.25 µg/mL (≈ 16 µM) | MIC [4]: 6.25 µg/mL (≈ 16 µM) | diameter of the inhibition zone (DIZ) [5]: 18 mm | diameter of the inhibition zone (DIZ) [6]: 24 mm | diameter of the inhibition zone (DIZ) [7]: 17 mm | diameter of the inhibition zone (DIZ) [8]: 16 mm | MIC [9]: 10 µg/mL (≈ 25.6 µM) | inhibition (INH) [10]: 95%

O=C(Nc1ccc(F)cc1)Nc1c(-c2cccc(F)c2)nc2ccccc2c1O
MIC [1]: 6.25 µg/mL (≈ 16 µM) | MIC [2]: 6.25 µg/mL (≈ 16 µM) | MIC [3]: 6.25 µg/mL (≈ 16 µM) | MIC [4]: 6.25 µg/mL (≈ 16 µM) | diameter of the inhibition zone (DIZ) [5]: 20 mm | diameter of the inhibition zone (DIZ) [6]: 21 mm | diameter of the inhibition zone (DIZ) [7]: 19 mm | diameter of the inhibition zone (DIZ) [8]: 16 mm | MIC [9]: 10 µg/mL (≈ 25.6 µM) | inhibition (INH) [10]: 95%

CCCCCNC(=O)Nc1c(-c2ccc(F)cc2)nc2ccccc2c1O
MIC [1]: 50 µg/mL (≈ 136 µM) | MIC [2]: 6.25 µg/mL (≈ 17 µM) | MIC [3]: 50 µg/mL (≈ 136 µM) | MIC [4]: 50 µg/mL (≈ 136 µM) | diameter of the inhibition zone (DIZ) [5]: <10 mm | diameter of the inhibition zone (DIZ) [6]: 20 mm | diameter of the inhibition zone (DIZ) [7]: <10 mm | diameter of the inhibition zone (DIZ) [8]: <10 mm | MIC [9]: > 100 µg/mL | inhibition (INH) [10]: 0%

COc1ccccc1Nc1nc2c(-c3cccc(F)c3)nc3ccccc3c2o1
MIC [1]: 6.25 µg/mL (≈ 16.2 µM) | MIC [2]: 6.25 µg/mL (≈ 16.2 µM) | MIC [3]: 6.25 µg/mL (≈ 16.2 µM) | MIC [4]: 6.25 µg/mL (≈ 16.2 µM) | diameter of the inhibition zone (DIZ) [5]: 21 mm | diameter of the inhibition zone (DIZ) [6]: 24 mm | diameter of the inhibition zone (DIZ) [7]: 21 mm | diameter of the inhibition zone (DIZ) [8]: 21 mm | MIC [9]: 1 µg/mL (≈ 2.59 µM) | inhibition (INH) [10]: 99%

Fc1ccc(Nc2nc3c(-c4ccc(F)cc4)nc4ccccc4c3o2)cc1
MIC [1]: 6.25 µg/mL (≈ 16.7 µM) | MIC [2]: 6.25 µg/mL (≈ 16.7 µM) | MIC [3]: 6.25 µg/mL (≈ 16.7 µM) | MIC [4]: 6.25 µg/mL (≈ 16.7 µM) | diameter of the inhibition zone (DIZ) [5]: 20 mm | diameter of the inhibition zone (DIZ) [6]: 28 mm | diameter of the inhibition zone (DIZ) [7]: 22 mm | diameter of the inhibition zone (DIZ) [8]: 20 mm | MIC [9]: 1 µg/mL (≈ 2.68 µM) | inhibition (INH) [10]: 99%

COc1ccccc1Nc1nc2c(-c3ccc(F)cc3)nc3ccccc3c2o1
MIC [1]: 6.25 µg/mL (≈ 16.2 µM) | MIC [2]: 6.25 µg/mL (≈ 16.2 µM) | MIC [3]: 6.25 µg/mL (≈ 16.2 µM) | MIC [4]: 6.25 µg/mL (≈ 16.2 µM) | diameter of the inhibition zone (DIZ) [5]: 22 mm | diameter of the inhibition zone (DIZ) [6]: 27 mm | diameter of the inhibition zone (DIZ) [7]: 19 mm | diameter of the inhibition zone (DIZ) [8]: 23 mm | MIC [9]: 1 µg/mL (≈ 2.59 µM) | inhibition (INH) [10]: 99%

O=C(NCc1ccccc1)Nc1c(-c2ccc(F)cc2)nc2ccccc2c1O
MIC [1]: 6.25 µg/mL (≈ 16.1 µM) | MIC [2]: 50 µg/mL (≈ 129 µM) | MIC [3]: 50 µg/mL (≈ 129 µM) | MIC [4]: 50 µg/mL (≈ 129 µM) | diameter of the inhibition zone (DIZ) [5]: 16 mm | diameter of the inhibition zone (DIZ) [6]: <10 mm | diameter of the inhibition zone (DIZ) [7]: <10 mm | diameter of the inhibition zone (DIZ) [8]: <10 mm | MIC [9]: 10 µg/mL (≈ 25.8 µM) | inhibition (INH) [10]: 95%

O=C(NCc1ccccc1)Nc1c(-c2cccc(F)c2)nc2ccccc2c1O
MIC [1]: 6.25 µg/mL (≈ 16.1 µM) | MIC [2]: 6.25 µg/mL (≈ 16.1 µM) | MIC [3]: 6.25 µg/mL (≈ 16.1 µM) | MIC [4]: 6.25 µg/mL (≈ 16.1 µM) | diameter of the inhibition zone (DIZ) [5]: 18 mm | diameter of the inhibition zone (DIZ) [6]: 21 mm | diameter of the inhibition zone (DIZ) [7]: 20 mm | diameter of the inhibition zone (DIZ) [8]: 18 mm | MIC [9]: 10 µg/mL (≈ 25.8 µM) | inhibition (INH) [10]: 95%

CCCCCNc1nc2c(-c3cccc(F)c3)nc3ccccc3c2o1
MIC [1]: 12.5 µg/mL (≈ 35.8 µM) | MIC [2]: 6.25 µg/mL (≈ 17.9 µM) | MIC [3]: 12.5 µg/mL (≈ 35.8 µM) | MIC [4]: 12.5 µg/mL (≈ 35.8 µM) | diameter of the inhibition zone (DIZ) [5]: 11 mm | diameter of the inhibition zone (DIZ) [6]: 24 mm | diameter of the inhibition zone (DIZ) [7]: 14 mm | diameter of the inhibition zone (DIZ) [8]: 12 mm | MIC [9]: 10 µg/mL (≈ 28.6 µM) | inhibition (INH) [10]: 95%

O=C(O)c1cn(C2CC2)c2cc(N3CCNCC3)c(F)cc2c1=O [CIPROFLOXACIN]
MIC [4]: 6.25 µg/mL (≈ 18.9 µM) | diameter of the inhibition zone (DIZ) [5]: 26 mm and 24 mm | diameter of the inhibition zone (DIZ) [6]: 28 mm and 29 mm | diameter of the inhibition zone (DIZ) [7]: 31 mm and 25 mm | diameter of the inhibition zone (DIZ) [8]: 25 mm and 22 mm

COc1ccccc1NC(=O)Nc1c(-c2cccc(F)c2)nc2ccccc2c1O
MIC [1]: 6.25 µg/mL (≈ 15.5 µM) | MIC [2]: 6.25 µg/mL (≈ 15.5 µM) | MIC [3]: 6.25 µg/mL (≈ 15.5 µM) | MIC [4]: 6.25 µg/mL (≈ 15.5 µM) | diameter of the inhibition zone (DIZ) [5]: 19 mm | diameter of the inhibition zone (DIZ) [6]: 22 mm | diameter of the inhibition zone (DIZ) [7]: 18 mm | diameter of the inhibition zone (DIZ) [8]: 19 mm | MIC [9]: 1 µg/mL (≈ 2.48 µM) | inhibition (INH) [10]: 99%

Fc1cccc(-c2nc3ccccc3c3oc(NCCc4ccccc4)nc23)c1
MIC [1]: 50 µg/mL (≈ 130 µM) | MIC [2]: 50 µg/mL (≈ 130 µM) | MIC [3]: 50 µg/mL (≈ 130 µM) | MIC [4]: 50 µg/mL (≈ 130 µM) | diameter of the inhibition zone (DIZ) [5]: <10 mm | diameter of the inhibition zone (DIZ) [6]: <10 mm | diameter of the inhibition zone (DIZ) [7]: <10 mm | diameter of the inhibition zone (DIZ) [8]: <10 mm | MIC [9]: > 100 µg/mL | inhibition (INH) [10]: 0%

Fc1cccc(-c2nc3ccccc3c3oc(NCc4ccccc4)nc23)c1
MIC [1]: 6.25 µg/mL (≈ 16.9 µM) | MIC [2]: 6.25 µg/mL (≈ 16.9 µM) | MIC [3]: 6.25 µg/mL (≈ 16.9 µM) | MIC [4]: 6.25 µg/mL (≈ 16.9 µM) | diameter of the inhibition zone (DIZ) [5]: 22 mm | diameter of the inhibition zone (DIZ) [6]: 23 mm | diameter of the inhibition zone (DIZ) [7]: 19 mm | diameter of the inhibition zone (DIZ) [8]: 18 mm | MIC [9]: 1 µg/mL (≈ 2.71 µM) | inhibition (INH) [10]: 99%

Fc1ccc(-c2nc3ccccc3c3oc(NCc4ccccc4)nc23)cc1
MIC [1]: 6.25 µg/mL (≈ 16.9 µM) | MIC [2]: 6.25 µg/mL (≈ 16.9 µM) | MIC [3]: 6.25 µg/mL (≈ 16.9 µM) | MIC [4]: 6.25 µg/mL (≈ 16.9 µM) | diameter of the inhibition zone (DIZ) [5]: 21 mm | diameter of the inhibition zone (DIZ) [6]: 24 mm | diameter of the inhibition zone (DIZ) [7]: 24 mm | diameter of the inhibition zone (DIZ) [8]: 19 mm | MIC [9]: 10 µg/mL (≈ 27.1 µM) | inhibition (INH) [10]: 95%

CSc1ccc(NC(=O)Nc2c(-c3cccc(F)c3)nc3ccccc3c2O)cc1
MIC [1]: 50 µg/mL (≈ 119 µM) | MIC [2]: 6.25 µg/mL (≈ 14.9 µM) | MIC [3]: 50 µg/mL (≈ 119 µM) | MIC [4]: 50 µg/mL (≈ 119 µM) | diameter of the inhibition zone (DIZ) [5]: <10 mm | diameter of the inhibition zone (DIZ) [6]: 22 mm | diameter of the inhibition zone (DIZ) [7]: <10 mm | diameter of the inhibition zone (DIZ) [8]: <10 mm | MIC [9]: > 100 µg/mL | inhibition (INH) [10]: 0%

N#Cc1cccc(Nc2nc3c(-c4cccc(F)c4)nc4ccccc4c3o2)c1
MIC [1]: 12.5 µg/mL (≈ 32.9 µM) | MIC [2]: 12.5 µg/mL (≈ 32.9 µM) | MIC [3]: 12.5 µg/mL (≈ 32.9 µM) | MIC [4]: 12.5 µg/mL (≈ 32.9 µM) | diameter of the inhibition zone (DIZ) [5]: 11 mm | diameter of the inhibition zone (DIZ) [6]: 16 mm | diameter of the inhibition zone (DIZ) [7]: 14 mm | diameter of the inhibition zone (DIZ) [8]: 12 mm | MIC [9]: > 100 µg/mL | inhibition (INH) [10]: 0%

Fc1ccc(Nc2nc3c(-c4cccc(F)c4)nc4ccccc4c3o2)cc1
MIC [1]: 6.25 µg/mL (≈ 16.7 µM) | MIC [2]: 6.25 µg/mL (≈ 16.7 µM) | MIC [3]: 6.25 µg/mL (≈ 16.7 µM) | MIC [4]: 6.25 µg/mL (≈ 16.7 µM) | diameter of the inhibition zone (DIZ) [5]: 22 mm | diameter of the inhibition zone (DIZ) [6]: 25 mm | diameter of the inhibition zone (DIZ) [7]: 25 mm | diameter of the inhibition zone (DIZ) [8]: 19 mm | MIC [9]: 1 µg/mL (≈ 2.68 µM) | inhibition (INH) [10]: 99%

CO[C@H]1/C=C/O[C@@]2(C)Oc3c(C)c(O)c4c(O)c(c(/C=N/N5CCN(C)CC5)c(O)c4c3C2=O)NC(=O)/C(C)=C\C=C\[C@H](C)[C@H](O)[C@@H](C)[C@@H](O)[C@@H](C)[C@H](OC(C)=O)[C@@H]1C [RIFAMPIN]
MIC [9]: 0.5 µg/mL (≈ 0.608 µM) | inhibition (INH) [10]: 99%

NNC(=O)c1ccncc1 [ISONIAZID]
MIC [9]: 1.5 µg/mL (≈ 10.9 µM) | inhibition (INH) [10]: 95%
